Assay results reported in ChEMBL document CHEMBL1143007, “Synthesis and evaluation of 4/5-hydroxy-2,3-diaryl(substituted)-cyclopent-2-en-1-ones as cis-restricted analogues of combretastatin A-4 as novel anticancer agents” (J Med Chem, 2007).
Values after ≈ are worked out from the molar mass of the structure shown.

Columns and labels:
HT-29 = assay: Cytotoxicity against human HT29 cells after 72 hrs by MTT assay; format: cell-based; conditions: Homo sapiens, HT-29, 72 h; read-out: IC50
In short: (§1)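 MTT assay. Cells seeded at 5000-10 000 per well and incubated at 37 °C in CO₂ with compound at 1-100 µg/mL in triplicate wells for 72 h, then MTT added. Absorbance read at 540 nm; % cytotoxicity = 100 × (1 − treated/control). IC50 obtained by nonlinear regression; NA means IC50 above 100 µg/mL.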

DU-145 = assay: Cytotoxicity against human DU145 cells after 72 hrs by MTT assay; format: cell-based; conditions: Homo sapiens, DU-145, 72 h; read-out: IC50; in short: as §1
KB = assay: Cytotoxicity against human KB cells after 72 hrs by MTT assay; format: cell-based; conditions: Homo sapiens, KB, 72 h; read-out: IC50; in short: as §1
L132 = assay: Cytotoxicity against human L132 cells after 72 hrs by MTT assay; format: cell-based; conditions: Homo sapiens, L132, 72 h; read-out: IC50; in short: as §1
MIA PaCa-2 = assay: Cytotoxicity against human MiaPaCa2 cells after 72 hrs by MTT assay; format: cell-based; conditions: Homo sapiens, MIA PaCa-2, 72 h; read-out: IC50; in short: as §1
[1] = Cytotoxicity against human Hep2 cells after 72 hrs by MTT assay; format: cell-based, HEp-2; conditions: Homo sapiens, HEp-2, 72 h; read-out: IC50; in short: as §1
[2] = Cytotoxicity against human PA1 cells after 72 hrs by MTT assay; format: cell-based, PA-1; conditions: Homo sapiens, PA-1, 72 h; read-out: IC50; in short: as §1
[3] = Cytotoxicity against human ECV304 cells after 72 hrs by MTT assay; format: cell-based, ECV-304; conditions: Homo sapiens, ECV-304, 72 h; read-out: IC50; in short: as §1
HEK293 = assay: Cytotoxicity against human HEK293 cells after 72 hrs by MTT assay; format: cell-based; conditions: Homo sapiens, HEK293, 72 h; read-out: IC50; in short: as §1

SMILES	IC50 (HT-29) [µg/mL]	IC50 (DU-145) [µg/mL]	IC50 (KB) [µg/mL]	IC50 (L132) [µg/mL]	IC50 (MIA PaCa-2) [µg/mL]	IC50 [1] [µg/mL]	IC50 [2] [µg/mL]	IC50 [3] [µg/mL]	IC50 (HEK293) [µg/mL]
C=CCOc1cc(C2=C(c3cc(OC)c(OC)c(OC)c3)C(=O)C(O)C2)ccc1OC (configuration not stated)	> 100	> 100	> 100	> 100	> 100	> 100	> 100	> 100	> 100
CCOC(=O)COc1ccc(C2=C(c3cc(OC)c(OC)c(OC)c3)C(=O)CC2O)cc1 (configuration not stated)	> 100	> 100	> 100	> 100	> 100	> 100	> 100	> 100	> 100
COc1ccc(C2=C(c3cc(OC)c(OC)c(OC)c3)/C(=N\O)C(O)C2)cc1O (configuration not stated)	69 (≈ 172 µM)	10 (≈ 24.9 µM)	90 (≈ 224 µM)	81 (≈ 202 µM)	> 100	20 (≈ 49.8 µM)	26 (≈ 64.8 µM)	> 100	> 100
COc1ccc(C2=C(c3cc(OC)c(OC)c(OC)c3)/C(=N\O)CC2O)cc1 (configuration not stated)	15 (≈ 38.9 µM)	34.2 (≈ 88.9 µM)	–	11 (≈ 28.5 µM)	> 100	> 100	2.35 (≈ 6.1 µM)	> 100	> 100
COc1ccc(C2=C(c3cc(OC)c(OC)c(OC)c3)C(=O)CC2O)cc1 (configuration not stated)	15 (≈ 40.5 µM)	18.7 (≈ 50.5 µM)	–	10 (≈ 27 µM)	> 100	> 100	3.38 (≈ 9.13 µM)	> 100	10 (≈ 27 µM)
COc1ccc(C2=C(c3cc(OC)c(OC)c(OC)c3)C(=O)C(OC(C)=O)C2)cc1NC=O (configuration not stated)	< 1	> 100	8 (≈ 17.6 µM)	2 (≈ 4.39 µM)	2 (≈ 4.39 µM)	3.27 (≈ 7.18 µM)	5 (≈ 11 µM)	–	4.16 (≈ 9.13 µM)
COc1ccc(C2=C(c3cc(OC)c(OC)c(OC)c3)/C(=N\O)C(OC(C)=O)C2)cc1 (configuration not stated)	1 (≈ 2.34 µM)	> 100	69 (≈ 161 µM)	–	< 1	100 (≈ 234 µM)	< 1	> 100	25.6 (≈ 59.9 µM)
COc1ccc(C2=C(c3cc(OC)c(OC)c(OC)c3)/C(=N\O)CC2O[Si](C)(C)C(C)(C)C)cc1OC (configuration not stated)	20 (≈ 37.8 µM)	60 (≈ 113 µM)	15 (≈ 28.3 µM)	60 (≈ 113 µM)	15 (≈ 28.3 µM)	32 (≈ 60.4 µM)	–	36 (≈ 68 µM)	70 (≈ 132 µM)
